Compounds with a hit are over-represented: about 3.5% of the library has one in this group of screens.
MrgX1 antagonist: antagonists of human MrgX1 receptor; MRGX1-HEK293 calcium flux, Fluo-4, BAM8-22 antagonism; active compounds read low; B-score at 10 µM; 310,000 tested, 1.3% active; AID 588676;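 active means calcium-response B-score plate-corrected more than 3 library SD below zero, starting fluorescence within 5 deviations, no agonist response on first addition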;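 further: peak minus trough fluorescence over baseline after final BAM8-22 challenge near maximal dose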
Target sequence (Q96LB2 whole entry, looked up): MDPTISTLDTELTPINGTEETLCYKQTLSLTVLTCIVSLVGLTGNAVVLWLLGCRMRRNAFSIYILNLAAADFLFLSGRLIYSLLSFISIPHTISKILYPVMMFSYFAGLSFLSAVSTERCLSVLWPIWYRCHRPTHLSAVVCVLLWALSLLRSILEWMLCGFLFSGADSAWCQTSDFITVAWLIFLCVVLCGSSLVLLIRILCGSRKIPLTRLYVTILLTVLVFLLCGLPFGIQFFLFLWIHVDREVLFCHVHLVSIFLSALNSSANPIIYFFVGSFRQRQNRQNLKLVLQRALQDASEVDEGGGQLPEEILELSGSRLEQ
MrgX1 PAM: human MrgX1 positive allosteric modulation, primary screen. 310,000 tested, 0.63% active. B-score at 10 µM. MrgX1-HEK293, Fluo-4 calcium flux, FDSS; active compounds read high. AID 588675;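 active means plate-corrected calcium response at least 3 library SD above typical, normal starting fluorescence, not activating the receptor alone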;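 further: compound read alongside a low EC10 to EC30 dose of BAM8-22 agonist; peak minus trough fluorescence over baseline measured at the second addition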
RGS4 block: human RGS4 inhibition. HEK293 M3R/RGS4 inducible, Fluo-4 calcium flux; active compounds read high; triggered by carbachol at its EC20. B-score at 10 µM. 310,000 tested, 0.45% active. P49798;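 active means B-score, a plate-corrected calcium signal, over three deviations above library mean, with baseline fluorescence within five deviations of library mean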;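 further: RGS4 expression induced by doxycycline in cells with stable M3 receptor; B-score is computed from the integrated fluorescence ratio over baseline after carbachol; higher B-score means a larger calcium signal and so more RGS4 inhibition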
Target sequence (P49798 whole entry, looked up): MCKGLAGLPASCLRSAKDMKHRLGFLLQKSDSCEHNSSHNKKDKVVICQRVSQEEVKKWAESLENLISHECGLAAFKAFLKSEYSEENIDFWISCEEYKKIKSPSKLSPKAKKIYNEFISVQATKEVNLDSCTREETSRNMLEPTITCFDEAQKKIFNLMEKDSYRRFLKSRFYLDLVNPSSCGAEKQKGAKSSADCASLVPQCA
RGS4 pot: potentiators or activators of RGS4; HEK293 M3R/inducible RGS4, carbachol calcium flux Fluo4; active compounds read low; B-score at 10 µM; 310,000 tested, 0.92% active; AID 463111;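 active means B-score of the integrated calcium signal more than 4 SD below the library mean, with starting fluorescence not abnormally high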;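 further: negative B-score means reduced calcium response which marks RGS4 activation or potentiation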
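Assay system: Inducible-RGS4 HEK293 cells carrying M3 receptor | Schedule: Compound preincubation 20 min at room temperature before agonist | Signal: Kinetic calcium fluorescence imaging with Fluo4-AM dye, 2 µM | Read-out basis: B score from integrated fluorescence ratio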
MrgX1 agonist: human MrgX1 receptor agonism, primary screen; Q96LB2; MrgX1-HEK293 cells, Fluo-4 calcium fluorescence, agonist mode; active compounds read high; B-score at 10 µM; 310,000 tested, 0.44% active;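 active means calcium response B-score plate-corrected fluorescence ratio at least 3 library SD, with starting fluorescence B-score inside 5 SD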
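times = overnight plating, then 30 min 37 °C plus 30 min room-temperature dye loading | assay system = stable human MrgX1 HEK293 cell line | input = fifteen thousand cells per well | signal = kinetic calcium dye fluorescence, Fluo-4 NW | dosing = compound delivered in addition one of three | read-out = B-scored fluorescence response ratio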
RGS4 act valid: confirmation of RGS4 activators; shares compounds with RGS4 pot; HEK293 M3R/RGS4 inducible, carbachol calcium flux Fluo4; inhibition, % at 10 µM; 1,100 tested, 89% active;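 active means inhibition above 3 SD of the buffer control wells, cut at about 41% in these data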;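 further: signal is the integrated peak-minus-minimum Fluo4 fluorescence over baseline ratio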
M3R Ca counter: counter-screen for RGS4 activators: effect in non-induced cells | shares compounds with RGS4 pot | HEK293 M3R non-induced RGS4, Fluo4 calcium flux; after carbachol challenge at its EC90 | inhibition, % at 10 µM | 1,100 tested, 82% active;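 active means inhibition exceeding 3 SD of buffer-only control wells, cut at about 26% in these data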;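 further: percent drop in integrated peak-minus-baseline over baseline Fluo4 ratio after carbachol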
Large screens that a line does not name were inactive (follow-up assays come after a bar, where shown).

Cc1cc(OCCN2CCOCC2)ccc1C(C)C	none
CCn1ncc(CN2CCCC(C(=O)c3cccc(OC(C)C)c3)C2)c1C (configuration not stated)	RGS4 pot -10 | RGS4 act valid 84 | M3R Ca counter 38
CC[N+](C)(C)CC/C=C1/c2ccccc2Sc2ccc(Cl)cc21	RGS4 pot -12 | RGS4 act valid 94 | M3R Ca counter 93
O=C1CSC2(C(=O)N3CCCc4cccc2c43)N1c1cccc(C(F)(F)F)c1 (configuration not stated)	RGS4 pot -8.2 | RGS4 act valid 90 | M3R Ca counter 76
CCOCc1c(C(=O)NC2=Nc3ccccc3NC(CC)=C2C(=O)OCC)oc2ccccc12	RGS4 pot -8.9 | RGS4 act valid 76 | M3R Ca counter 84
CCN(CC)CC#CCC(O)(c1ccccc1)c1ccccc1	RGS4 pot -7.7 | RGS4 act valid 90 | M3R Ca counter 52
O=C(O)c1ccccc1-n1c(-c2ccccc2)cc2c1CCCC2=O	none
COc1ccc(NC(=O)C(=O)Nc2cccc3cccnc23)cc1OC	none
CNc1ccc(C(O)(C(F)(F)F)C(F)(F)F)cc1C(O)(C(F)(F)F)C(F)(F)F	RGS4 pot -8.2 | RGS4 act valid 90 | M3R Ca counter 69
COc1ccccc1OCCCC(=O)Nc1nnc(C2CCCO2)s1 (configuration not stated)	none
Cc1onc(-c2ccccc2)c1NC(=O)N(Cc1ccccc1)C(C)C	none
Cc1ccccc1OCc1nc2ccccc2c(=O)n1/N=C/c1c[nH]c2ccccc12	none
c1ccc(Oc2cc(-c3ccccc3)nc(-c3ccccc3)n2)cc1	none
CN(C)CCNC(C(=O)Nc1cc(Cl)cc(Cl)c1)c1ccccc1 (configuration not stated)	RGS4 pot -9.7 | RGS4 act valid 91 | M3R Ca counter 49
CC(Cc1cccs1)NC(=S)Nc1ccc(Cl)cc1 (configuration not stated)	RGS4 pot -8 | RGS4 act valid 48 | M3R Ca counter 84
COc1ccc(NS(=O)(=O)c2cccc(C(=O)NNC(=O)c3cccn3C)c2)cc1	none
Cc1ccc(C2CCN(C(=S)Nc3cccc(C)c3)C2)cc1 (configuration not stated)	none
c1ccc(CNc2nc(-c3cccnc3)nc3ccccc23)cc1	RGS4 pot -8.4 | RGS4 act valid 84 | M3R Ca counter 37
CCOC(=O)C1=C(CC)Nc2ccccc2N=C1NC(=O)c1oc2ccccc2c1C	RGS4 pot -12 | RGS4 act valid 84 | M3R Ca counter 52
Cc1ccc(Sc2ccc(N)cc2C#N)cc1	RGS4 pot -8.8 | RGS4 act valid 83 | M3R Ca counter 42
Cc1cccc(C(=O)NC(=S)NNC(=O)COc2ccc(Cl)cc2)c1	RGS4 pot -11 (no result: MrgX1 antagonist, MrgX1 PAM, MrgX1 agonist) | RGS4 act valid 58 | M3R Ca counter 50
CC(=O)NC(Cc1cccc(C)c1)C(=O)NC1CCN(C(=O)NCc2ccccc2)CC1 (configuration not stated)	none (no result: MrgX1 antagonist, MrgX1 PAM, MrgX1 agonist)
CCS(=O)(=O)C1=NN2C(=N)/C(=C\c3ccc(OS(=O)(=O)c4ccccc4)c(OC)c3)C(=O)N=C2S1	none
Cn1c(SCCOc2ccccc2F)nc2ccccc2c1=O	RGS4 pot -7.8 | RGS4 act valid 92 | M3R Ca counter 81
COc1cc(/C=C2\C(=O)NN(c3ccc(C)cc3)C2=O)cc([N+](=O)[O-])c1O	none
CCN1CCN(CCn2c(=S)[nH]c3ccccc3c2=O)CC1	RGS4 pot -7.8 | RGS4 act valid 85 | M3R Ca counter 59
COc1cc(NC(=O)Nc2cccc(Cl)c2)c(OC)cc1NC(=O)CN1CCCCC1	RGS4 pot -11 | RGS4 act valid 38 | M3R Ca counter inactive
COc1ccc(OCC(O)CNCCOc2ccccc2OC)c(C(C)(C)C)c1 (configuration not stated)	none
CCN(CC)CCSc1nnc2c3cc(C)ccc3n(Cc3ccccc3)c2n1	RGS4 pot -11 | RGS4 act valid 93 | M3R Ca counter 85
Cc1cc(C)c2c(CN3CCN(Cc4ccc5c(c4)OCO5)CC3)cc(=O)oc2c1	RGS4 pot -8.7 | RGS4 act valid 91 | M3R Ca counter 52
CCOc1ccc(CCNS(=O)(=O)c2cc3c(cc2C)NC(=O)CO3)cc1OCC	none
Cc1cc2c(cc1C)NC(c1c(C)n(C)n(-c3ccccc3)c1=O)C1=C(CC(C)(C)CC1=O)N2 (configuration not stated)	RGS4 pot -11 | RGS4 act valid 71 | M3R Ca counter 62
CCOc1ccc(CN(C)c2nc(-c3cccnc3)nc3ccccc23)cc1OC	RGS4 pot -9.2 | RGS4 act valid 76 | M3R Ca counter 43
Fc1ccc(-n2nnc(-c3cccnc3)n2)cc1	none
Cc1nc2c(o1)CCc1ccccc1C2N1CCN(C)CC1 (configuration not stated)	RGS4 pot -11 | RGS4 act valid 95 | M3R Ca counter 91
C[N+]1(C)CC[C@H](OC(=O)[C@@](O)(c2ccccc2)C2CCCC2)C1	none
Cc1cc(-c2ccccc2)[nH]c(=O)c1S(=O)(=O)c1ccccc1	none
O=C(Nc1ccc(-c2cccc(F)c2)cc1)C1CCCN(Cc2ccccn2)C1 (configuration not stated)	RGS4 pot -8.1 | RGS4 act valid 50 | M3R Ca counter 29
COc1ccc(CCNC(=O)c2cccc3c2C(=O)N(C2CCCCC2)C3)cc1OC	RGS4 pot -8.1 | RGS4 act valid 64 | M3R Ca counter inactive
CCN(CC)c1ccc(/C=C(\C#N)C(N)=S)cc1	none
CCCCC1=CC2=C(c3ccco3)C(=O)C(C)(OC(=O)c3ccc(OC)cc3)C(=O)C2=CN1Cc1ccc(OC)cc1 (configuration not stated)	none (no result: MrgX1 antagonist, MrgX1 PAM, MrgX1 agonist)
O=C(CN1CCCCC1)Nc1cccc(Cl)c1	none
CC(=O)N1CCN(S(=O)(=O)c2cccc(C(=O)Nc3ccccc3N3CCCC3)c2)CC1	none
COc1ccc2nc(C)cc(SCC(=O)N/N=C/c3ccc(O)c(O)c3)c2c1	RGS4 pot -13 | RGS4 act valid inactive | M3R Ca counter inactive
CCN(CC)CCCN(C(=O)c1cccs1)c1nc(-c2ccc(OC)cc2)cs1	RGS4 pot -11 | RGS4 act valid 90 | M3R Ca counter 31
CCCCn1c(N)c(N(CCOC)C(=O)C2CC(=O)N(c3cccc(SC)c3)C2)c(=O)[nH]c1=O (configuration not stated)	none
CCn1nc(NS(=O)(=O)c2ccc(C)cc2)c2cc3ccccc3nc21	none
CC(C(=O)NCC1(c2ccccc2)CCCC1)N1CCCC1 (configuration not stated)	RGS4 pot -7.9 | RGS4 act valid 64 | M3R Ca counter 84
CC(C)c1nc(N2CCN(C(=O)c3ccco3)CC2)c(C#N)c2c1COC(C)(C)C2	RGS4 pot -11 | RGS4 act valid 82 | M3R Ca counter 42
